This passage reports Ki results from ChEMBL document CHEMBL1125581 (J Med Chem, 1991).

Assay [1] concerns the target T1, Muscarinic acetylcholine receptor M1 (Rattus norvegicus, UniProt P08482).
T1 sequence (P08482 whole entry): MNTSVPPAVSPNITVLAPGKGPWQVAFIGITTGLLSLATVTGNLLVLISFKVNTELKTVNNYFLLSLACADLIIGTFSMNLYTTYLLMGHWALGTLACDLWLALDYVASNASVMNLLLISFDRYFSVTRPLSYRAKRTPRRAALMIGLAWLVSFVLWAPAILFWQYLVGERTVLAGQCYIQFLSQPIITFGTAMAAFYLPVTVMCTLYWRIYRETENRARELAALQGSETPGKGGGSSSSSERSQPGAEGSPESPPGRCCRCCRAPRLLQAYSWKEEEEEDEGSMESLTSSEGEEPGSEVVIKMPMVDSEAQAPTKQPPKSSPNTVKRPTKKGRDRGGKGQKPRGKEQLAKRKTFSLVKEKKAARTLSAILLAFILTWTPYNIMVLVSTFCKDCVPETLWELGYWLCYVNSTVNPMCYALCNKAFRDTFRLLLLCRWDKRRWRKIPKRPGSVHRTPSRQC
Briefly: Inhibition of binding of [3H]N-Methyl-scopolamine to Muscarinic acetylcholine receptor M1 of transfected A9L cells. It is filed as cell-based. Put shortly: (§1)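 Confluent A9L (transfected m1/m3) or NG108-15 (m4) cultures were lysed in 2 mM Tris-HCl pH 7.1/1 mM EDTA, 30 min, 2 °C, then homogenized. Crude membranes were spun at 50000g. Membranes (150–300 μg protein) were incubated with 0.5 nM [3H]NMS and varied analogue in DMEM-Hepes for 90 min at 37 °C, then filtered. Nonspecific binding was set with 1 μM atropine. Ki values are from 1–3 triplicate determinations.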

Assay [2] concerns the target T2, Muscarinic acetylcholine receptor M2 (Rattus norvegicus, UniProt P10980).
T2 sequence (P10980 whole entry): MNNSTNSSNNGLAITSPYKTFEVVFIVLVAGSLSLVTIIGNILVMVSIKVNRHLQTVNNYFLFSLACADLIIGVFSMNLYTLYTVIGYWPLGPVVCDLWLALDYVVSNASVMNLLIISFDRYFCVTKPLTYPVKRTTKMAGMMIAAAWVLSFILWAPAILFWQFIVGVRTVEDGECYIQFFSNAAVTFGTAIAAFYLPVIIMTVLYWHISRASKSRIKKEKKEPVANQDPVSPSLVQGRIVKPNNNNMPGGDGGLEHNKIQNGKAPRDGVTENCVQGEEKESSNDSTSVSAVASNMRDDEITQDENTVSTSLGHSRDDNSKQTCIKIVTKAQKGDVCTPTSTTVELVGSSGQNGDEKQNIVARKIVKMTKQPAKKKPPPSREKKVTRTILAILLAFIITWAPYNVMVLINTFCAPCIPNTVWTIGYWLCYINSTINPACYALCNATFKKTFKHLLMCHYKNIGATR
Briefly: Inhibition of binding of [3H]N-Methyl-scopolamine to Muscarinic acetylcholine receptor M2 of rat heart tissue membranes. The class given is cell membranes, Membrane. A digest of the protocol:
(§2)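 Rat heart membranes (150–300 μg protein) incubated 90 min at 37 °C in DMEM-Hepes with 0.5 nM [3H]NMS and varied unlabeled analogue concentrations. Bound radioligand collected by rapid GF/B filtration, washed with ice-cold 0.9% NaCl, and scintillation counted. Nonspecific binding with 1 μM atropine subtracted. Ki values come from one to three determinations, each in triplicate.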

Assay [3] concerns the target T3, Muscarinic acetylcholine receptor M3 (Rattus norvegicus, UniProt P08483). Kind of assay: Compound was tested for the inhibition of binding of [3H]N-Methyl-scopolamine to mmuscarinic acetylcholine receptor M3 of transfected rat A9L cells. The class given is cell-based. A digest of the protocol: as §1
Assay [4] concerns the target T2, Muscarinic acetylcholine receptor M2. Briefly: Inhibition of binding of [3H]N-methylscopolamine to muscarinic acetylcholine receptor M2 of rat heart tissue membrane. It is filed as tissue-based. Put shortly: as §2
The target of assay [5] is T1, Muscarinic acetylcholine receptor M1. Briefly: Inhibition of binding of [3H]N-methylscopolamine to muscarinic acetylcholine receptor M1 of transfected rat A9L cells. The class given is cell-based.
Assay [6] has as its target T4, Muscarinic acetylcholine receptor M4 (Rattus norvegicus, UniProt P08485).
T4 sequence (P08485 whole entry): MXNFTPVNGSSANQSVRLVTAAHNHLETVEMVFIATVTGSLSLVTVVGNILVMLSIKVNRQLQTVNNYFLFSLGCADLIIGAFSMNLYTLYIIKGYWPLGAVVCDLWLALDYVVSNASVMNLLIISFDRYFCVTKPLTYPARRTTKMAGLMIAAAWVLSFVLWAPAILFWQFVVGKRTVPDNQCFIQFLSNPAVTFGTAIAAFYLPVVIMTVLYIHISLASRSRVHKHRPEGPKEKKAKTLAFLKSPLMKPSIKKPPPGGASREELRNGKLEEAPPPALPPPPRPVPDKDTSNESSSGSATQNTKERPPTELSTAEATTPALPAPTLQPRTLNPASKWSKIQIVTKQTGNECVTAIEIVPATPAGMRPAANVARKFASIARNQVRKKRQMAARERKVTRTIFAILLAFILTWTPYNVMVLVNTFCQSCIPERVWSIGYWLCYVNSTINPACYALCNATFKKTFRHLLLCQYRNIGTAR
Briefly: Inhibition of binding of [3H]N-Methyl-scopolamine to muscarinic acetylcholine receptor M4 of rat […] NG108-15 cells. The class given is cell-based.

The target of assay [7] is T1, Muscarinic acetylcholine receptor M1. Kind of assay: The compound was tested for the inhibition of binding of [3H]N-Methyl-scopolamine to muscarinic acetylcholine receptor M1 of transfected A9L cells. It is filed as cell-based. A digest of the protocol:
as §1

Assay [8] deals with T2, Muscarinic acetylcholine receptor M2. Kind of assay: The compound was tested for the inhibition of binding of [3H]N-Methyl-scopolamine to muscarinic acetylcholine receptor M2 of rat heart tissue membranes. The class given is cell membranes, Membrane. Put shortly: as §2
Assay [9] addresses T3, Muscarinic acetylcholine receptor M3. Briefly: The compound was tested for the inhibition of binding of [3H]N-Methyl-scopolamine to Muscarinic acetylcholine receptor M3 of transfected A9L cells. The class given is cell-based. A digest of the protocol: (§3)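 Crude membranes (150–300 μg protein) were incubated 90 min at 37 °C in DMEM-Hepes with 0.5 nM [3H]NMS and a range of unlabeled analogue concentrations. Incubation was stopped by rapid GF/B filtration, followed by ice-cold 0.9% NaCl washes and scintillation counting. Nonspecific binding was defined with 1 μM atropine and subtracted. Ki came from one to three determinations, each run in triplicate.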

For assay [10], the target named is T4, Muscarinic acetylcholine receptor M4. Kind of assay: Inhibition of binding of [3H]N-Methyl-scopolamine to Muscarinic acetylcholine receptor M4 of NG108-15 cells. The class given is cell-based. A digest of the protocol: as §1
The target of assay [11] is T2, Muscarinic acetylcholine receptor M2. Briefly: The compound was tested for the inhibition of binding of [3H]N-Methyl-scopolamine to muscarinic acetylcholine receptor M2 of rat heart tissue membranes. It is filed as cell membranes, Membrane. A digest of the protocol:
as §3

Assay [12] concerns the target T3, Muscarinic acetylcholine receptor M3. Kind of assay: The compound was tested for the inhibition of binding of [3H]N-Methyl-scopolamine to muscarinic acetylcholine receptor M3 of transfected A9L cells. The class given is cell-based. Put shortly: as §3
The target of assay [13] is T1, Muscarinic acetylcholine receptor M1. Kind of assay: The compound was tested for the inhibition of binding of [3H]N-Methyl-scopolamine to muscarinic acetylcholine receptor M1r of transfected A9L cells. It is filed as cell-based. A digest of the protocol:
as §3

Structures are written as SMILES. Where only a bound is given, the exact number is not on record here.

T3 sequence (P08483 whole entry): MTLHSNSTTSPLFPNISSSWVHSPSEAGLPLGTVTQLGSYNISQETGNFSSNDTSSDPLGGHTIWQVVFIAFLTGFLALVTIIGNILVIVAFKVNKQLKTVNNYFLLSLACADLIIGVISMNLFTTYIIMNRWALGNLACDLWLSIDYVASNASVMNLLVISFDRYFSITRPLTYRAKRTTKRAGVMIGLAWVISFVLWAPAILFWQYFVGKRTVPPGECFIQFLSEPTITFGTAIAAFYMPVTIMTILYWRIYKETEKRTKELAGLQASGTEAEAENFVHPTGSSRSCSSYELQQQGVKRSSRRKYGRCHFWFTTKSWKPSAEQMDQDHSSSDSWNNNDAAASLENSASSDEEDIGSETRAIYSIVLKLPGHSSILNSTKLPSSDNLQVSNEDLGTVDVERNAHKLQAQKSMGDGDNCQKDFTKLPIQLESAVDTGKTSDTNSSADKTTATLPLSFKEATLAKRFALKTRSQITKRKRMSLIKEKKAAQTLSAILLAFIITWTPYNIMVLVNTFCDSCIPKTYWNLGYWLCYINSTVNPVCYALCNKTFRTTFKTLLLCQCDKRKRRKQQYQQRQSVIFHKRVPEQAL

As for `NCCCCCCCCCCN1CCN(CC(=O)N2c3ccccc3C(=O)Nc3cccnc32)CC1`, the inhibitory constant (Ki) (commonly the dissociation constant of the complex between target and ligand, obtained from inhibition or displacement) in [1] is 15.8 nM; in assay [2], 11.7 nM.
The matching figures for `CCN(CC)CCCCCCCCCCN1CCN(CC(=O)N2c3ccccc3C(=O)Nc3cccnc32)CC1`: 3 nM and 13.5 nM.
In the case of `NCCCCCCCN1CCN(CC(=O)N2c3ccccc3C(=O)Nc3cccnc32)CC1`, the inhibition constant (Ki) turned out to be 66 nM in assay [1] and 57 nM in assay [2].
Turning to `CNC(=O)c1ccc(CN2CCN(CC(=O)N3c4ccccc4C(=O)Nc4cccnc43)CC2)cc1`, the inhibition constant Ki was determined as 4.02 µM in assay [3], 2650 nM in [4], 2840 nM in assay [5] and 2940 nM in assay [6].
On to `CCN1C(=O)c2ccccc2N(C(=O)CN2CCN(C)CC2)c2ncccc21`, for which the Ki turned out to be 7.7 µM in [7] and 8 µM in assay [8].
For the compound `O=C1Nc2cccnc2N(C(=O)CN2CCN(CCCCCCN3C(=O)c4ccccc4C3=O)CC2)c2ccccc21`, the inhibition constant Ki in assay [1] and in assay [2] was 18 nM in each case.
In the case of `O=C1Nc2cccnc2N(C(=O)CN2CCN(CCCl)CC2)c2ccccc21`, the Ki in [9] was 78 nM; in [10] it was 130 nM; in assay [1], 52 nM; in assay [2] it was 210 nM.
Take `CN1CCN(CC(=O)N2c3ccccc3C(=O)N(CCCCCCC#N)c3cccnc32)CC1`: in [7], the Ki is 8.9 µM.
For the compound `CN1CCN(CC(=O)N2c3cc(CO[Si](C)(C)C(C)(C)C)ccc3C(=O)Nc3cccnc32)CC1`, the Ki in [11] is 4.4 µM; in assay [12], more than 30 µM; in assay [13] it was more than 30 µM.
Turning to `CC(=O)NCCCCCCCCCCN1CCN(CC(=O)N2c3ccccc3C(=O)Nc3cccnc32)CC1`, the figures for the inhibition constant Ki in assay [1] and in assay [2] were 75 nM and 43 nM, respectively.
